For data set [1], the system named is HepG2. Nature of the data set: Cell cycle arrest in human HepG2 cells assessed as reduction in CDK4 expression measured after 48 hrs by Western blot analysis. The class given is functional, cell-based. Particulars: dose 1-10 µM. A digest of the protocol: (§1)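 HepG2 cells treated for 48 h and lysed. Lysates cleared at 12000 rpm for 15 min and protein measured by BCA. Run on SDS-PAGE, transferred to PVDF, blocked in 5% BSA, primary antibody at 4 °C overnight, then DyLight 800 secondary. Infrared imaging and densitometry against β-actin. Mean ± SD, n=3.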
A general note: A western blot detects proteins with antibodies after separation by electrophoresis.

Data set [2] relates to HepG2. Kind of data set: Induction of apoptosis in human HepG2 cells assessed as viable cells at 1 uM measured after 48 hrs by Annexin V-FITC/propidium iodide staining based flow cytometry (reference value: 95.6%). The format is functional. The note with it: read-out: Activity. The method in brief:
(§2)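 HepG2 cells incubated with the stated concentrations for 48 h, harvested, and stained with Annexin V-FITC and propidium iodide protected from light. Viable, early apoptotic, late apoptotic and necrotic fractions quantified by flow cytometry. Mean ± SD, n=3.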
(In general: A flow cytometer gives signals particle by particle.)

The subject of data set [3] is HepG2. Kind of data set: Induction of apoptosis in human HepG2 cells assessed as late apoptotic cells at 10 uM measured after 48 hrs by Annexin V-FITC/propidium iodide staining based flow cytometry (reference value: 0.19%). The format is functional. The method in brief: as §2
Data set [4] deals with HepG2. Nature of the data set: Induction of apoptosis in human HepG2 cells assessed as increase in caspase-3 activation at 1 to 10 uM measured after 48 hrs by Western blot analysis. The format is functional, cell-based. The note with it: dose 1-10 µM. The method in brief: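 Western blots for Bcl-2, Bax, cleaved caspase-3 and cleaved PARP in HepG2 cells after 48 h treatment (1, 5, 10 μM for PARP). Lysates cleared, protein quantified by BCA, run on SDS-PAGE to PVDF, blocked in 5% BSA, primary overnight at 4 °C, DyLight 800 secondary. Infrared scanning and densitometry normalized to β-actin. Mean ± SD, n=3.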

Data set [5] has as its system HepG2. Nature of the data set: Cell cycle arrest in human HepG2 cells assessed as accumulation at G0/G1 phase at 5 uM measured after 48 hrs by propidium iodide staining based flow cytometry (reference value: 56.24%). The class given is functional.
In data set [6] the test system is HepG2. Nature of the data set: Cell cycle arrest in human HepG2 cells assessed as accumulation at G0/G1 phase measured after 48 hrs by propidium iodide staining based flow cytometry. The format is functional. Particulars: dose 1-10 µM.
The test system of data set [7] is HepG2. Nature of the data set: Induction of apoptosis in human HepG2 cells assessed as necrotic cells at 1 uM measured after 48 hrs by Annexin V-FITC/propidium iodide staining based flow cytometry (reference value: 0.22%). The format is functional. A digest of the protocol: as §2
Data set [8] concerns HepG2. Nature of the data set: Antiproliferative activity against human HepG2 cells assessed as reduction in cell viability measured after 72 hrs in presence of doxorubicin by MTT assay. The note with it: dose 0.0875-1.4 µM. The format is functional, cell-based.
Data set [9] concerns HepG2. Nature of the data set: Antiproliferative activity against human HepG2 cells assessed as cell viability at 0.5 uM measured after 5 days in presence of 25 uM palmitate by MTT assay relative to control. The class given is functional. The note with it: HepG2, 120 h, time 5 day, read-out: Activity. A digest of the protocol: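 HepG2 treated with 0.5 μM plus 0, 10 or 25 μM palmitate for 1, 3 and 5 days. Palmitate was complexed with 5% fatty-acid-free BSA from a 5 mM solution, then diluted in serum-free DMEM to final concentration. Viability (% control) by MTT. Mean ± SD, n=3.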
A general note: Formazan colour is commonly taken as a measure of viable cells.

The subject of data set [10] is HepG2. Kind of data set: Antiproliferative activity against human HepG2 cells assessed as cell growth inhibition after 72 hrs by MTT assay. The note with it: HepG2, 72 h. The class given is functional, cell-based. A digest of the protocol: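 HepG2, A549 or MDA-MB-231 cells grown in DMEM with 10% FBS and penicillin/streptomycin at 37 °C, 5% CO2. Seeded at 3×10^3 per well, left 24 h, then exposed to a range of concentrations for 72 h. MTT added for 4 h, formazan dissolved in DMSO, absorbance read at 550 nm. Mean ± SD, n=3.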

In data set [11] the test system is HepG2. Kind of data set: Induction of apoptosis in human HepG2 cells assessed as late apoptotic cells at 1 uM measured after 48 hrs by Annexin V-FITC/propidium iodide staining based flow cytometry (reference value: 0.19%). The format is functional. The method in brief:
as §2

For data set [12], the system named is HepG2. Kind of data set: Induction of apoptosis in human HepG2 cells assessed as nuclear fragmentation at 1 to 10 uM measured after 48 hrs by Hoechst 33258 staining based fluorescence microscopic analysis. Particulars: dose 1-10 µM. The class given is functional, cell-based. A digest of the protocol: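 HepG2 cells exposed to varying concentrations for 48 h in 6-well plates. Stained with Hoechst 33258 in the dark for 20 min, then nuclear morphology inspected by fluorescence microscopy.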

In data set [13] the test system is HepG2. Nature of the data set: Induction of apoptosis in human HepG2 cells assessed as early apoptotic cells at 10 uM measured after 48 hrs by Annexin V-FITC/propidium iodide staining based flow cytometry (reference value: 4.03%). The class given is functional. A digest of the protocol:
as §2

Data set [14] concerns HepG2. Kind of data set: Induction of apoptosis in human HepG2 cells assessed as viable cells at 10 uM measured after 48 hrs by Annexin V-FITC/propidium iodide staining based flow cytometry (reference value: 95.6%). The class given is functional. The note with it: read-out: Activity. The method in brief:
as §2

The subject of data set [15] is HepG2. Nature of the data set: Cell cycle arrest in human HepG2 cells assessed as accumulation at G0/G1 phase at 1 uM measured after 48 hrs by propidium iodide staining based flow cytometry (reference value: 56.24%). The format is functional.
In data set [16] the test system is HepG2. Nature of the data set: Antiproliferative activity against human HepG2 cells assessed as combination index at 1.4 uM measured after 72 hrs in presence of 2.8 uM doxorubicin by MTT assay. The format is functional.
Data set [17] has as its system HepG2. Kind of data set: Induction of apoptosis in human HepG2 cells assessed as increase in late apoptotic cells measured after 48 hrs by Annexin V-FITC/propidium iodide staining based flow cytometry. The note with it: dose 1-10 µM. The class given is functional, cell-based. The method in brief:
as §2

A further data set relates to A549. Kind of data set: Antiproliferative activity against human A549 cells assessed as cell growth inhibition at 10 uM after 72 hrs by MTT assay relative to control. The format is functional. The note with it: read-out: GI. The method in brief:
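Cells were DMEM/10% FBS cultures at 37 °C, 5% CO2, seeded at 3×10^3 per well and exposed for 72 h after 24 h attachment. Read-out was MTT with formazan in DMSO and absorbance at 550 nm, expressed as inhibition rate versus control.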

Data set [18] is described as follows: Cytotoxicity against HUVEC assessed as cell viability at 100 uM after 72 hrs by MTT assay relative to control. Particulars: human, HUVEC cells, read-out: Activity. The class given is cell-based. The method in brief: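 HUVEC kept in RPMI 1640 with 10% FBS at 37 °C, 5% CO2. Seeded at 3×10^3 per well and treated at 100 µM for 72 h after 24 h attachment. Viability by MTT with absorbance at 550 nm, as percent of control. Mean ± SD, n=3.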

Data set [19] relates to HepG2. Nature of the data set: Cell cycle arrest in human HepG2 cells assessed as reduction in CDK4 expression at 10 uM measured after 48 hrs by Western blot analysis relative to control. The format is functional. Also noted: scale not given: the % may be the effect or the level left. The method in brief:
as §1

Data set [20] has as its system HepG2. Nature of the data set: Cell cycle arrest in human HepG2 cells assessed as reduction in cyclin D1 expression at 10 uM measured after 48 hrs by Western blot analysis relative to control. More on the design: scale not given: the % may be the effect or the level left. The format is functional. The method in brief: as §1
Data set [21] has as its system HepG2. Nature of the data set: Induction of apoptosis in human HepG2 cells assessed as necrotic cells at 10 uM measured after 48 hrs by Annexin V-FITC/propidium iodide staining based flow cytometry (reference value: 0.22%). The format is functional. The method in brief: as §2
The next data set has as its target Acetyl-CoA carboxylase 1 (Homo sapiens, UniProt Q13085). Nature of the data set: Inhibition of ACC1 in human HepG2 cells assessed as reduction in intracellular triglyceride level measured after 48 hrs by GPO-PAP method. The format is cell-based. Particulars: dose 1-10 µM. A digest of the protocol:
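HepG2 cells plated and exposed to the compound at several concentrations for 48 h. Cells washed with PBS, lysed in 1% Triton X-100 and spun 12000 rpm, 4 °C, 15 min. Malonyl-CoA measured by ELISA kit and triglyceride by GPO-POP kit, each normalised to BCA protein. Reported relative to control, mean ± SD, n=3.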

From ChEMBL document CHEMBL4732112, “Synthesis and in vitro evaluation of novel spiroketopyrazoles as acetyl-CoA carboxylase inhibitors and potential antitumor agents” (Eur J Med Chem, 2021) come the findings set out here.

Calls of active or inactive are those of the source. The rule behind the calls is not given here.

As a reminder, the IC50 is the concentration that inhibits the measured activity by half. With `CC(C)(C)n1cc2c(n1)C(=O)CC1(CCN(C(=O)c3cc(-c4ccncc4)nc4ccccc34)CC1)O2`, the Activity result with HepG2 [1] is “Dose-dependent effect”; with HepG2 [3], 45.5%; in the data set on HepG2 [5], 78.83%; in the data set on HepG2 [6] it was “Dose-dependent effect”; in the data set on HepG2 [7], 3.61%; with HepG2 [8], “Dose-dependent effect”. Also, the Activity is 12.7% in the data set on HepG2 [11]; 41.6% with HepG2 [13]; 67.68% in the data set with HepG2 [15]; “Dose-dependent effect” in the data set with HepG2 [17]; 60.76% in the data set on HepG2 [19]; 43.92% with HepG2 [20]. Also, in the data set with HepG2 [21], the Activity came to 0.64%. Besides, the viability at 1 µM with HepG2 [2] was determined as 72.1%. For the same molecule, the result with HepG2 [4] and in the data set with HepG2 [12] was Active. The viability at 0.5 µM in the data set with HepG2 [9] came out at 87.1%. Besides, the IC50 with HepG2 [10] worked out at 380 nM. Further, the viability at 10 µM with HepG2 [14] came out at 12.2%. In addition, the CI with HepG2 [16] turned out to be 0.366. Also, in the data set on A549, the inhibition of growth at 10 µM was determined as 79.3%. Moreover, the viability at 72 h, 100 µM in data set [18] was determined as 95.2%. For the same molecule, on Acetyl-CoA carboxylase 1, the inhibition result is “Dose-dependent effect”.
